HIV Env fusion: blocks HIV Env-driven cell-cell fusion. HeLa-JRFL Env/CEM21 cell fusion, luciferase. inhibition, % at 12.3 µM. 360,000 compounds, 1.1% hits;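 active = mean replicate inhibition score of at least 50 and every replicate individually at or above 50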;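 also: 0% = plate neutral controls and 100% = maraviroc near 300 nM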
CFTR F508del cor: CFTR F508del correction in bronchial cells; CFBE cells, YFP halide quenching; stimulated with forskolin plus potentiator P3; % fluorescence drop versus neutral controls; activity (quench increase), % at 7.58 µM; 350,000 compounds, 0.36% hits;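 active = mean added fluorescence quench of at least 8% versus neutral control, with both replicates also reaching 8%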;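 also: cells transiently co-express mutant CFTR-F508del with the halide-sensitive YFP; corrector assay measuring rescue of mutant channel to the surface after 24 h compound exposure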
INS-1E GSIS act: GLuc luminescence reporter in INS-1E cells, primary screen for activators of glucose-dependent secretion of insulin. INS-1E GLuc reporter insulin secretion, 2-3 h. activation, % at 16.6 µM. 370,000 compounds, 0.61% hits. AID 743287;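 active = lowest replicate activation of at least 40%, so every replicate reaches that level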;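 also: 0% = median of neutral control wells and 100% = median of IBMX positive control wells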
rRNA inh HTS: inhibitors of bacterial rRNA selective over humanized ribosomes | E. coli WT GFP vs humanized-ribosome RFP mutants, fluorescence, 24 h; active compounds read low; DMSO median 0, no signal -100 | GFP signal change (wild-type ribosome), % (test concentration not listed) | 350,000 compounds, 1.6% hits | AID 720706;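 active = significant combined selectivity score with lowered wild-type GFP, culture density cut under 30%, mutant RFP and density less affected; inactive = any of these conditions unmet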
miR-122 sensor: blocks miR-122 activity in Huh7 sensor cells. Huh7 miR-122 Renilla luciferase sensor, 48 h; neutral wells = 0, positive control = 100. activation (reporter increase), % at 12.5 µM. 340,000 compounds, 0.3% hits;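 active = mean replicate activation score at least 90 and every replicate individually at or above 90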;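 also: higher luciferase means less miR-122 activity so hits act as miR-122 inhibitors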
Cneo AK release: Cryptococcus neoformans lysis via adenylate kinase release | C. neoformans lysis, adenylate kinase release luminescence, 4 h; normalised: neutral wells 0, clomiphene wells 100 | lysis activity, % at 15 µM | 360,000 compounds, 0.2% hits | AID 651654;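 active = mean lysis activity across replicates of at least 80%, whatever share of replicates individually reach that level; inactive = mean lysis activity below 80%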
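Test system: log-phase Cryptococcus neoformans yeast cells; Quantity: yeast cell density of 5 × 10^6 cells/mL; Buffer or medium: YPD; Doses: single compound concentration per well; Timing: 4 h at 37 °C static, read 1 h later; Measured by: AK luminescence; Read-out basis: lysis from increased AK signal; Control set: Clomiphene as positive control.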
Numbers without * were called inactive; ? = inconclusive; / = not tested or not shown; [ ] = another dose, or the depositor's remark. Only some compounds are listed: those with a hit (about 3.1% of all), similar ones and a draw of the others.

SMILES	HIV Env fusion	CFTR F508del cor	INS-1E GSIS act	rRNA inh HTS	miR-122 sensor	Cneo AK release
O=C(Nc1ccccc1F)N1C[C@H]2[C@@H](c3ccccc31)[C@@H](CO)N2C(=O)c1ccccn1	/	9.7*	3.0	-1.3	27.6[16.7 µM]	10.5
COC(=O)c1cc(S(=O)(=O)NCC2CCN(C(=O)C(=O)c3cc4ccccc4o3)CC2)cs1	-11.3	-0.3	-5.2	-18.8*	/	/
CSc1ccc(/C=N/n2c(C3CCCCC3)n[nH]c2=S)cc1	21.8	1.0	-2.8	-12.2	-5.5	-0.3
O=C(N/N=C/c1ccco1)C1CC1c1ccccc1 (centres undefined)	-11.2	/	-16.5	11.6	/	/
CCCNC(=O)N1CC2(CN(S(=O)(=O)c3ccccc3)C2)c2c(n(C)c3cc(OC)ccc23)[C@H]1CO	-15.0[16.7 µM]	5.2	0.2	-2.2	/	/
COc1cccc(NC(=O)N2C[C@H](O)COC[C@@H]3O[C@@H](CC(=O)N(C)C)CC[C@H]32)c1	-13.2[16.7 µM]	2.8	8.7	3.8	7.6[16.7 µM]	-0.6
COc1ccc2c3c([nH]c2c1)[C@H](CO)N(Cc1ccc(F)cc1)CC31CN(Cc2ccccn2)C1	/	0.8	-0.1	1.2	/	/
O=C(C[C@H]1CC[C@H](NC(=O)Nc2ccc3c(c2)OCO3)[C@H](CO)O1)NCc1ccc(F)cc1	11.6[16.7 µM]	0.7	3.8	1.7	/	7.4
C[C@H](CO)N1C[C@H](C)[C@H](CN(C)Cc2ccc(C(=O)Nc3ccccc3N)cc2)Oc2ccc(N(C)C)cc2CC1=O	-154.4[16.7 µM]	4.9	12.1	-3.3	355.3*[16.7 µM]	37.4
COc1cccc(S(=O)(=O)N(C)C[C@H]2Oc3cc(C4=CCCCC4)ccc3S(=O)(=O)N([C@H](C)CO)C[C@H]2C)c1	69.5*[16.7 µM]	-2.6	-22.6	0.9	-14.0[16.7 µM]	/
CCN(CC)C(=O)c1ncn2c1C(=O)N[C@H](C)C2	61.5*	-2.6	11.0	0.3	/	/
C[C@H](CO)N1C[C@H](C)[C@H](CN(C)Cc2ccc(C(=O)Nc3ccccc3N)cc2)Oc2ccc(NC(=O)CCC(F)(F)F)cc2CC1=O	-180.9[16.7 µM]	4.0	19.7	-3.4	97.7*[16.7 µM]	1.7
CC(C)(C)C1CCC2(CC1)NC(=S)N(c1ccccc1)N2 (centres undefined)	-44.8	/	/	/	0.5	-0.9
COCC#Cc1cnc2c(c1)C(=O)N([C@H](C)CO)C[C@@H](C)[C@@H](CN(C)C(=O)c1ccc3c(c1)OCO3)O2	-104.6[16.7 µM]	3.5	8.4	3.7	-3.3[16.7 µM]	4.6
COc1ccc(S(=O)(=O)Nc2ccc3c(c2)[C@H]2C[C@H](CC(=O)N(C)C)O[C@H](CO)[C@H]2O3)cc1	-44.6[16.7 µM]	-4.0	-1.4	-1.1	4.4[16.7 µM]	10.2
C[C@@H]1CN([C@@H](C)CO)C(=O)Cc2cc(N(C)C)ccc2O[C@@H]1CN(C)Cc1ccccc1	-49.9[16.7 µM]	10.3*	-2.7	-1.0	30.0[16.7 µM]	0.1
O=C1CC[C@@H](O)CCN1CC[C@H](Sc1ccc(Br)cc1)c1ccccc1	-35.0	-1.1	/	-41.3	-3.6	-0.1
Cc1ccc(S(=O)(=O)Nc2cccc(S(=O)(=O)N3CCCC3)c2)cc1C	3.2	0.3	-21.5	-2.4	122.5*	-0.8
Cc1ccc(Nc2nc(CSc3nnc(-c4cccnc4)n3-c3ccccc3F)cs2)cc1	11.3	8.6*	4.5	0.3	/	/
COc1ccccc1N1CCN(C(CNS(=O)(=O)c2cccs2)c2cccnc2)CC1 (centres undefined)	-70.9	8.1*	/	-3.9	-0.9	2.1
C[C@@H]1CN([C@H](C)CO)C(=O)c2cc(NC(=O)Nc3ccc4c(c3)OCO4)ccc2O[C@@H](C)CCCCO[C@@H]1CN(C)Cc1ccc(C(F)(F)F)cc1	?	-2.8	-7.0	2.3	8.9[16.7 µM]	-1.8
C=C(C)CSc1cc(C)nc2c(-c3ccccc3)c(C)nn12	61.1*	-7.3	2.2	-49.2*	/	-3.8
CS(=O)(=O)N1CC2CCCN2c2cc(C(F)(F)F)ccc21 (centres undefined)	-7.7	2.1	16.3	-33.1	11.5	/
CCCNC(=O)Nc1ccc2c(c1)C(=O)N(C)C[C@@H](OC)[C@@H](C)CN[C@@H](C)CO2	0.5[16.7 µM]	2.1	6.6	3.2	/	2.0
CCOC(=O)c1c(N)sc(C(O)(C(F)(F)F)C(F)(F)F)c1-c1ccc(OC)cc1OC	/	2.5	2.8	-26.9*	13.5	-3.0
N#CC1=C2SCC(O)(c3ccccc3)N2C(=O)CC1c1cccs1 (centres undefined)	/	6.6	-33.8	-37.2*	54.0	-2.2
COCC(=O)Nc1ccc2c(c1)C(=O)N(C)C[C@H](OC)[C@H](C)CN(Cc1ccccc1F)[C@H](C)CO2	/	-0.7	-13.5	-0.1	/	-1.3
